PG9 binder – binds the HIV-1 gp120 antibody PG9. TR-FRET gp120-PG9 antibody binding. inhibition, % at 6.7 µM. hit rate 0.43% among 360,000. AID 624416; in the data active = inhibition above about 8.5%
NR1D1 modulator – modulates human Rev-erb alpha binding to DNA; activity, % at 10 µM; hit rate 0.79% among 370,000; Rev-erbα–FITC-DNA binding, fluorescence polarization, 90 min; AID 1259318;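 active = activity above about 14%, limit read from the data; passing the limit was not always enough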;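 note: 0% = DMSO wells with 35 nM protein and 100% = DMSO wells with 750 nM protein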
Target sequence (P20393 whole entry, looked up): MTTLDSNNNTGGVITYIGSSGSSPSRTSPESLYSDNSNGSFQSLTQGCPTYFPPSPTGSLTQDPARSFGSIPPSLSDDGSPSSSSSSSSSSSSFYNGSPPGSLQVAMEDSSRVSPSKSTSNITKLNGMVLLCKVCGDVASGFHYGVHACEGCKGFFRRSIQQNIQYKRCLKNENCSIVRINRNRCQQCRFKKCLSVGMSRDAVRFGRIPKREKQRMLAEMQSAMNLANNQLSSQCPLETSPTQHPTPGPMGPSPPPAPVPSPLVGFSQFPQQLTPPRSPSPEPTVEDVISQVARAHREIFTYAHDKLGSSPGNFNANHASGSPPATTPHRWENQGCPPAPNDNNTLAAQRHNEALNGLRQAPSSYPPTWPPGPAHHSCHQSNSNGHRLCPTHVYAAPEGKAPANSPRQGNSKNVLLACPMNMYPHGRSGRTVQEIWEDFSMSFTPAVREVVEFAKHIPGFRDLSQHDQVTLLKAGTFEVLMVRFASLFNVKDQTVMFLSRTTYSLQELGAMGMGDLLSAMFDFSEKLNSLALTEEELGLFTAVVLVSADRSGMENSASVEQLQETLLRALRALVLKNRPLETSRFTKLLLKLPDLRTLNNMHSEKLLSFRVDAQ
NR2E3 ag-1 – agonists of human NR2E3 nuclear receptor. CHO-S Gal4-NCOR/VP16-NR2E3 two-hybrid, luciferase. inhibition of corepressor binding, % at 3.98 µM. hit rate 0.35% among 360,000. AID 602229;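 active = inhibition above the mean of all tested compounds plus 3 SD, cut at about 70% in these data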;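 note: 0% = DMSO with NR2E3 transfected cells and 100% = cells lacking NR2E3 construct; higher means lower luciferase signal from less NR2E3 corepressor binding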
NR2E3 ag-2 – activates human photoreceptor nuclear receptor NR2E3; GST-NR2E3/biotin-RetCOR TR-FRET, 1536-well; AID 2300; inhibition of corepressor binding, % at 4.78 µM; hit rate 0.12% among 320,000;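 active = percent inhibition above the cutoff of mean plus 3 SD of all tested compounds, set per screening campaign, cut at about 20% in these data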;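 note: 0% = DMSO wells and 100% = biotin wells as full block of FRET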
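System: GST-tagged NR2E3 plus biotinylated RetCOR corepressor; Amount: 1.35 nM GST-tagged NR2E3 final; Dosing: single nominal compound dose of 4.8 µM; Schedule: 5 h incubation at 4 °C; Technique: TR-FRET with europium anti-GST and streptavidin-D2, 340 nm excitation; Controls: biotin wells as high control, 0.6% DMSO wells as low control.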
NR2E3 ag conf – NR2E3 agonism confirmed in two-hybrid assay; shares compounds with NR2E3 ag-1; CHO-S mammalian two-hybrid NR2E3-NCOR, luciferase luminescence; inhibition, % at 3.98 µM; hit rate 51% among 2,300; AID 624378;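 active = average inhibition above a cutoff equal to the mean inhibition of all tested compounds plus one SD, cut at about 70% in these data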;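 note: 0% = DMSO in NR2E3 cells and 100% = DMSO in cells lacking NR2E3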
GAL4-VP16 luc – GAL4-VP16 reporter inhibition in NR2E3 agonist counterscreen; shares compounds with NR2E3 ag-1; CHO-S GAL4-VP16 luciferase reporter, luminescence; inhibition, % at 3.98 µM; hit rate 29% among 2,300;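 active = mean inhibition above a cutoff equal to the average over all tested compounds plus one standard deviation, cut at about 70% in these data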;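 note: luciferase from a UAS reporter driven by GAL4-VP16 transactivation; 0% = DMSO with VP16-transfected cells and 100% = DMSO with cells lacking VP16; higher means less reporter light so more repression of VP16 activity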
Numbers without * were called inactive. Compounds with a hit are over-represented: about 1.4% of the library has one in this group of screens.

Screening Nc1nc(Cl)cc(NCCc2ccc(O)cc2)n1 returned PG9 binder -3, NR1D1 modulator 0, NR2E3 ag-1 6 and NR2E3 ag-2 2.
Cc1sc2ncnc(NCc3cccs3)c2c1C was read as PG9 binder 0, NR1D1 modulator -3, NR2E3 ag-1 78*, NR2E3 ag-2 3, NR2E3 ag conf 96* and GAL4-VP16 luc 81*.
Screening COc1ccc(/C=C2/SC(=S)N(CCCC(=O)Nc3cccc(O)c3)C2=O)cc1 returned PG9 binder -2, NR1D1 modulator -4, NR2E3 ag-1 61, NR2E3 ag-2 2, NR2E3 ag conf 1 and GAL4-VP16 luc 60.
COC(=O)c1ccc(C2C(C(=O)c3ccc(C)o3)=C(O)C(=O)N2c2cc(C)on2)cc1 (stereo not drawn) was read as PG9 binder 1, NR1D1 modulator -1, NR2E3 ag-1 6 and NR2E3 ag-2 7.
For O=c1cc(N2CCN(c3cccc(Cl)c3)CC2)[nH]c(=O)n1C1CCCCC1 the results were PG9 binder -1, NR1D1 modulator 19, NR2E3 ag-1 57, NR2E3 ag-2 0, NR2E3 ag conf 93* and GAL4-VP16 luc 28.
`CC(COc1ccccc1C#N)CN1CCC(C(O)(c2ccccc2)c2ccccc2)CC1` (stereo not drawn) gave NR1D1 modulator 3.
For CNC(=O)CCc1nc(-c2ccc(C(C)C)cc2)no1 the results were NR1D1 modulator -2.
`CCCCCCCCCCCCCCCC(=O)OC[C@H](NC(=O)C(Cl)Cl)[C@H](O)c1ccc([N+](=O)[O-])cc1` gave NR1D1 modulator 5.
`OCCCCCNc1ncnc2ccccc12` gave PG9 binder -1, NR1D1 modulator -1, NR2E3 ag-1 79*, NR2E3 ag-2 1, NR2E3 ag conf 68 and GAL4-VP16 luc 62.
Cc1ccc(C)c(-n2sc3ccc(F)cc3c2=O)c1 was read as PG9 binder 0, NR1D1 modulator 2, NR2E3 ag-1 63, NR2E3 ag-2 1, NR2E3 ag conf -18 and GAL4-VP16 luc -17.
`CCOc1ccc(NS(=O)(=O)c2ccc3c(c2)N(C(C)=O)CCS3)cc1` gave PG9 binder -2, NR1D1 modulator -3, NR2E3 ag-1 55, NR2E3 ag-2 3, NR2E3 ag conf 7 and GAL4-VP16 luc 13.
For COc1ccc(CNC(=O)c2sc(=O)n(Cc3ccc(-c4ccccc4)cc3)c2C)cc1OC the results were PG9 binder -1, NR1D1 modulator -8, NR2E3 ag-1 60, NR2E3 ag conf 72* and GAL4-VP16 luc 61.
O=C(Cc1ccc(S(=O)(=O)N2CCCC2)s1)N1CCN(c2ccccc2)CC1 was read as PG9 binder -2, NR1D1 modulator -2, NR2E3 ag-1 3 and NR2E3 ag-2 2.
Screening COc1ccc(C(=O)NCCCNc2nc3cc(C)cc(C)c3cc2C#N)cc1 returned PG9 binder -1, NR1D1 modulator 0 and NR2E3 ag-1 -22.
`CN(Cc1ccc(OC(F)F)cc1)C(=O)c1cccc(S(=O)(=O)N2CCN(c3ccccc3)CC2)c1` gave PG9 binder -1, NR1D1 modulator -3, NR2E3 ag-1 83*, NR2E3 ag conf 85* and GAL4-VP16 luc 67.
`CN(CC(=O)Nc1ccc(Cl)c(C(F)(F)F)c1)CC(=O)NC1CCCCC1` gave NR2E3 ag-1 60, NR2E3 ag-2 0, NR2E3 ag conf 53 and GAL4-VP16 luc 37.
Screening Clc1ccc(SCc2cc(N3CCOCC3)nc(-c3ccccn3)n2)cc1 returned PG9 binder -1, NR1D1 modulator 2, NR2E3 ag-1 95*, NR2E3 ag-2 0, NR2E3 ag conf 58 and GAL4-VP16 luc 43.
For CCOC(=O)c1nn(-c2ccccc2)c(=O)cc1SC(C)C the results were PG9 binder 1, NR1D1 modulator -1, NR2E3 ag-1 -4 and NR2E3 ag-2 1.
`On1ccccc1=S` gave PG9 binder 1, NR1D1 modulator 0, NR2E3 ag-1 101*, NR2E3 ag-2 4, NR2E3 ag conf -97 and GAL4-VP16 luc 4.
